The source of these data is ChEMBL document CHEMBL1132258, “gamma-Aminobutyrate-A receptor modulation by 3-aryl-1-(arylsulfonyl)- 1,4,5,6-tetrahydropyridazines” (J Med Chem, 1999).

In experiment [1] the target is GABA-A receptor; anion channel. Put plainly: In vitro binding affinity to the Gamma-aminobutyric acid A receptor complex in absence of GABA in rat cerebellum tissue. The class given is tissue-based.
The target of experiment [2] is GABA-A receptor; anion channel. Nature of the experiment: In vitro binding affinity to the Gamma-aminobutyric acid A receptor complex in presence of GABA in rat cerebellum tissue. The class given is tissue-based.
The target of experiment [3] is T1, GABA-A receptor; anion channel (Rattus norvegicus) (UniProt O09028+P15431+P18506+P18508+P19969+P20236+P23574+P23576+P28471+P28473+P30191+P62813+P63079+P63138+Q91ZM7+Q9ES14). Nature of the experiment: Ratio of IC50 in the presence and absence of GABA. The experiment is classed as functional.
Experiment [4] deals with Mus musculus. Nature of the experiment: In vivo suppression of pentylenetetrazole-induced convulsions by the compound at the mentioned dose of, 1, i.p. ( mg/kg); out of 6 tested animals. The experiment is classed as functional. The gist of the method: (§1)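 Mice were dosed ip with compound or vehicle (10 mL/kg). Pentylenetetrazole 85 mg/kg sc was given 1 h later. Mice were housed individually and watched for 30 min for clonic convulsions, scored present or absent. Results are reported as number convulsed over number tested.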

Experiment [5] deals with Mus musculus. Nature of the experiment: In vivo Horizontal screen test for motor impairment by the compound at the mentioned dose of 1, i.p. ( mg/kg); out of 6 tested animals. The experiment is classed as functional. The gist of the method: (§2)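 Mice were dosed ip with compound or vehicle (10 mL/kg). After 1 h, just before sc pentylenetetrazole, they were placed on an inverted horizontal screen. Passing meant climbing to the top side within 1 min. Results are reported as number passed over number tested.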

In experiment [6] the test system is Mus musculus. Nature of the experiment: In vivo Horizontal screen test for motor impairment by the compound at the mentioned dose of 10, i.p. (mg/kg); out of 6 tested animals. The experiment is classed as functional. In short, it runs like this:
as §2

Experiment [7] has as its system Mus musculus. Nature of the experiment: In vivo suppression of pentylenetetrazole-induced convulsions by the compound at the mentioned dose of, 10, i.p. (mg/kg); out of 6 tested animals. The experiment is classed as functional. The gist of the method: as §1
Experiment [8] deals with Mus musculus. Put plainly: In vivo Horizontal screen test for motor impairment by the compound at the mentioned dose of 100, i.p. ( mg/kg); out of 6 tested animals. The class given is functional. The gist of the method: as §2
Experiment [9] deals with Mus musculus. Nature of the experiment: In vivo suppression of pentylenetetrazole-induced convulsions by the compound at the mentioned dose of, 100, i.p. ( mg/kg); out of 6 tested animals. The class given is functional. The gist of the method: as §1
In experiment [10] the test system is Mus musculus. Nature of the experiment: In vivo Horizontal screen test for motor impairment by the compound at the mentioned dose of 30, i.p. (mg/kg); out of 6 tested animals. The class given is functional. In short, it runs like this: (§3)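 Mice were dosed orally or ip (vehicle 10 mL/kg). At 1 h, just before PTZ, each was placed on an inverted horizontal screen and scored pass/fail for climbing to the top side within 1 min. Result given as number passed/number tested.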

The target in experiment [11] is T1, GABA-A receptor; anion channel (Rattus norvegicus). Nature of the experiment: Relative binding to GABA-A receptor in the presence and absence of GABA. The class given is functional.
Experiment [12] concerns Mus musculus. Nature of the experiment: In vivo suppression of pentylenetetrazole-induced convulsions by the compound at the mentioned dose of, 30, i.p. (mg/kg); out of 6 tested animals. The experiment is classed as functional. In short, it runs like this: (§4)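 Mice received compound or vehicle (10 mL/kg) po or ip. After 1 h they got pentylenetetrazole 85 mg/kg sc. They were housed individually and observed 30 min for clonic convulsions (present/absent). Result given as number convulsed/number tested.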

For experiment [13], the system named is Mus musculus. Nature of the experiment: In vivo suppression of pentylenetetrazole-induced convulsions by the compound at the mentioned dose of, 30, i.p. (mg/kg); out of 11 tested animals. The class given is functional. In short, it runs like this:
as §4

The test system of experiment [14] is Mus musculus. Nature of the experiment: In vivo suppression of pentylenetetrazole-induced convulsions by the compound at the mentioned dose of, 1, i.p. ( mg/kg); out of 12 tested animals. The experiment is classed as functional. In short, it runs like this:
as §4

For experiment [15], the system named is Mus musculus. Nature of the experiment: In vivo suppression of pentylenetetrazole-induced convulsions by the compound at the mentioned dose of, 10, i.p. (mg/kg); out of 12 tested animals. The experiment is classed as functional. In short, it runs like this: as §4
In experiment [16] the test system is Mus musculus. Put plainly: In vivo Horizontal screen test for motor impairment by the compound at the mentioned dose of 1, i.p. ( mg/kg); out of 12 tested animals. The experiment is classed as functional. The gist of the method:
as §3

Experiment [17] deals with Mus musculus. Put plainly: In vivo Horizontal screen test for motor impairment by the compound at the mentioned dose of 30, i.p. (mg/kg); out of 11 tested animals. The experiment is classed as functional. In short, it runs like this:
as §3

Experiment [18] has as its system Mus musculus. Put plainly: In vivo Horizontal screen test for motor impairment by the compound at the mentioned dose of 10, i.p. (mg/kg); out of 12 tested animals. The class given is functional. The gist of the method:
as §3

In experiment [19] the test system is Mus musculus. Put plainly: In vivo Horizontal screen test for motor impairment by the compound at the mentioned dose of 30, p.o. (mg/kg); out of 12 tested animals. The class given is functional. In short, it runs like this:
as §3

Experiment [20] has as its system Mus musculus. Nature of the experiment: In vivo suppression of pentylenetetrazole-induced convulsions by the compound at the mentioned dose of, 30, p.o. (mg/kg); out of 12 tested animals. The class given is functional. In short, it runs like this: as §4

Turning to `CCCCCCc1ccc(C2=NN(S(=O)(=O)c3ccc(I)cc3)CCC2)cc1`, the half-maximal inhibitory concentration (IC50) in experiment [1] and in experiment [2] was over 11 µM throughout.

With `COP(=O)(c1ccccc1)N1CCCC(c2ccc(F)cc2)=N1` (configuration not stated), the values for the IC50 in [1] and in [2] were over 11 µM and 10 µM, respectively. For the same compound, the GS in [3] is 1.1.

Consider `COc1ccc(C2=NN(P(=O)(OC)c3ccccc3)CCC2)cc1` (configuration not stated), for which the IC50 (commonly the concentration that inhibits the measured activity by half) in [1] is over 11 µM; in experiment [2] it was 6.4 µM. Moreover, the GS in [3] is 1.7.

With `CCOP(=O)(c1ccccc1)N1CCCC(c2ccc(Cl)c(Cl)c2)=N1` (configuration not stated), the Induced convulsion with Mus musculus [4] and in the experiment on Mus musculus [7] was 6 number convulsed throughout. In addition, the Horizontal screen with Mus musculus [5] and in the experiment with Mus musculus [6] was 5 number passed in each case. Also, the figures for the half-inhibitory concentration (IC50) in experiment [1] and in experiment [2] were 1.39 µM and 1.05 µM, respectively. The GS in experiment [3] came to 1.3.

In the case of `CCOP(=O)(c1ccccc1)N1CCCC(c2ccc(F)cc2)=N1` (configuration not stated), the IC50 in experiment [1] was over 11 µM; in experiment [2], 10 µM. In [3], the GS amounted to 1.1.

Take `CCCCc1ccc(C2=NN(P(=O)(OCC)c3ccccc3)CCC2)cc1` (configuration not stated): the half-maximal inhibitory concentration (IC50) in experiment [1] is 1.12 µM; in [2], 0.73 µM. Besides, the Horizontal screen with Mus musculus [6] was determined as 5 number passed. Besides, the Induced convulsion in the experiment on Mus musculus [7] came out at 5 number convulsed. The GS in experiment [3] amounted to 1.5.

With `CCCCc1ccc(C2=NN(S(=O)(=O)c3ccc(C)cc3)CCC2)cc1`, the IC50 in experiment [1] is over 11 µM; in experiment [2], 2.2 µM. Also, the GS in [3] came out at 5.

As to `CC(C)Cc1ccc(C2=NN(S(=O)(=O)c3ccc(I)cc3)CCC2)cc1`, the 50% inhibitory concentration (IC50) in experiment [1] and in [2] was over 11 µM throughout.

`CCCCc1ccc(S(=O)(=O)N2CCCC(c3ccc(C(C)C)cc3)=N2)cc1`: the half-inhibitory concentration (IC50) in experiment [2] came to 10 µM.

With `CCCCc1ccc(C2=NN(S(=O)(=O)c3ccccc3)CCC2)cc1`, the IC50 in experiment [1] is over 11 µM; in [2], 1.1 µM. Besides, in the experiment with Mus musculus [8], the Horizontal screen was 4 number passed. In addition, the GS in experiment [3] is 10. The compound further had an Induced convulsion with Mus musculus [9] of 5 number convulsed.

Regarding `COP(=O)(c1ccccc1)N1CCCC(c2ccc(Cl)c(C(F)(F)F)c2)=N1` (configuration not stated), the concentration for half-maximal inhibition (IC50) turned out to be 8.3 µM in experiment [1] and 6.6 µM in experiment [2]. Besides, the GS in [3] was 1.3.

For the compound `CCCCc1ccc(C2=NN(S(=O)(=O)c3ccc(Cl)cc3)CCC2)cc1`, the 50% inhibitory concentration (IC50) in experiment [1] and in experiment [2] was over 11 µM throughout.

For the compound `CCCCc1ccc(S(=O)(=O)N2CCCC(c3ccc(CC(C)C)cc3)=N2)cc1`, the IC50 in [1] and in experiment [2] was over 11 µM in each case.

Take `CCCCc1ccc(S(=O)(=O)N2CCCC(c3ccc(CC)cc3)=N2)cc1`: the IC50 is 3.77 µM in experiment [1] and 1.8 µM in [2]. Also, the GS in experiment [3] is 2.1.

`CCCCc1ccc(C2=NN(P(=O)(OC)c3ccccc3)CCC2)cc1` (configuration not stated): the values for the IC50 in [1] and in experiment [2] were 2 µM and 0.5 µM, respectively. In addition, the GS in experiment [3] was determined as 4.

On to `CC(=O)[C@H]1CC[C@H]2[C@@H]3CC[C@H]4C[C@H](O)CC[C@]4(C)[C@H]3CC[C@]12C` [BREXANOLONE], for which the figures for the IC50 in experiment [1] and in experiment [2] were 2.61 µM and 0.08 µM, respectively. For the same compound, the GS in experiment [3] was 32.6.

Turning to `C[C@]12CC[C@@H](O)C[C@@H]1CC[C@@H]1[C@@H]2CC[C@]2(C)[C@@H](C(=O)CO)CC[C@@H]12`, the values for the IC50 in experiment [1] and in [2] were 3.05 µM and 0.09 µM, respectively. Besides, the GS in [3] worked out at 33.9.

For `O=P(OC1CCCC1)(c1ccccc1)N1CCCC(c2ccc(Cl)c(Cl)c2)=N1` (configuration not stated), the GS in experiment [3] is 32.6.

As to `CCCCc1ccc(C2=NN(S(=O)(=O)c3ccc(I)cc3)CCC2)cc1`, the results for the IC50 in experiment [1] and in experiment [2] were 10 µM and 0.77 µM, respectively. The Horizontal screen with Mus musculus [10] was found to be 3 number passed. In experiment [11], the GABA shift came to 13.7. In the experiment with Mus musculus [12], this compound yielded an Induced convulsion of 6 number convulsed.

As for `CC(C)c1ccc(C2=NN(S(=O)(=O)c3ccc(I)cc3)CCC2)cc1`, the half-maximal inhibitory concentration (IC50) in experiment [1] was over 11 µM; in experiment [2], 6.31 µM. Besides, the GS in [3] was 1.7.

On to `CCOP(=O)(c1ccccc1)N1CCCC(c2ccc(Cl)c(C(F)(F)F)c2)=N1` (configuration not stated), for which the IC50 in [1] came out at 5.4 µM; in experiment [2], 1.1 µM. The GS in [3] was 4.9.

As to `CC(C)OP(=O)(c1ccccc1)N1CCCC(c2ccc(Cl)c(Cl)c2)=N1` (configuration not stated), the IC50 was 10 µM in experiment [1] and 1.4 µM in experiment [2]. The same compound came in with a Horizontal screen in the experiment with Mus musculus [8] of 0 number passed. Further, the GS in experiment [3] was 7.1. The same compound had an Induced convulsion with Mus musculus [9] of 4 number convulsed.

Take `CCc1ccc(C2=NN(S(=O)(=O)c3ccc(I)cc3)CCC2)cc1`: the concentration for half-maximal inhibition (IC50) stood at 10 µM in experiment [1] and 0.9 µM in experiment [2]. Moreover, in experiment [3], the GS amounted to 11.1.

As for `COP(=O)(c1ccccc1)N1CCCC(c2ccc(Br)cc2)=N1` (configuration not stated), the half-maximal inhibitory concentration (IC50) in experiment [1] and in experiment [2] was over 11 µM in each case.

For `COP(=O)(c1ccccc1)N1CCCC(c2ccccc2)=N1` (configuration not stated), the IC50 in [2] is over 11 µM.

As for `CCCCc1ccc(C2=NN(S(=O)(=O)c3ccc(CCCC)cc3)CCC2)cc1`, the Induced convulsion in the experiment on Mus musculus [13] was determined as 10 number convulsed; in the experiment on Mus musculus [14], 9 number convulsed; with Mus musculus [15] it was 8 number convulsed; with Mus musculus [20], 12 number convulsed. For the same compound, the IC50 in experiment [1] was over 11 µM; in [2], 0.21 µM. Further, the Horizontal screen in the experiment on Mus musculus [16] was 11 number passed; with Mus musculus [17] it was 10 number passed; with Mus musculus [18] it was 12 number passed; with Mus musculus [19] it was 12 number passed. The GS in [3] turned out to be 52.4.
